ChEMBL document CHEMBL2346584, “Microwave assisted nano (ZnO-TiO2) catalyzed synthesis of some new 4,5,6,7-tetrahydro-6-((5-substituted-1,3,4-oxadiazol-2-yl)methyl)thieno[2,3-c]pyridine as antimicrobial agents” (2013)
≈ marks a conversion by molar mass, not a printed value. Calls of active or inactive are those of the source. The rule behind the calls is not given here.

Tests used:
Aspergillus niger = experiment: Antifungal activity against Aspergillus niger NCIM 1196 by agar method; assay type: functional
In short: (§1)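 MIC values were obtained with the standard agar method, with miconazole as the reference antifungal standard.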

Candida albicans = experiment: Antifungal activity against Candida albicans NCIM 3471 by agar method; assay type: functional; in short: as §1
Bacillus subtilis [1] = experiment: Antibacterial activity against Bacillus subtilis NCIM 2063 by agar method; assay type: functional
In short: (§2)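 Read-out was the minimum inhibitory concentration (MIC), determined by the standard agar method. Ciprofloxacin and ampicillin served as reference antibacterial standards.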

Pseudomonas aeruginosa [2] = experiment: Antibacterial activity against Pseudomonas aeruginosa NCIM 2036 by agar method; assay type: functional; in short: as §2
Escherichia coli = experiment: Antibacterial activity against Escherichia coli NCIM 2256 by agar method; assay type: functional; in short: as §2
Staphylococcus aureus = experiment: Antibacterial activity against Staphylococcus aureus NCIM 2901 by agar method; assay type: functional; in short: as §2
Pseudomonas aeruginosa [3] = experiment: Antibacterial activity against Pseudomonas aeruginosa NCIM 2036 up to 400 ug/ml by agar method; assay type: functional, organism-based; in short: as §2
Bacillus subtilis [4] = experiment: Antibacterial activity against Bacillus subtilis NCIM 2063 up to 400 ug/ml by agar method; assay type: functional, organism-based; in short: as §2

| SMILES | MIC (Aspergillus niger) [µg/mL] | MIC (Candida albicans) [µg/mL] | MIC (Bacillus subtilis [1]) [µg/mL] | MIC (Pseudomonas aeruginosa [2]) [µg/mL] | MIC (Escherichia coli) [µg/mL] | MIC (Staphylococcus aureus) [µg/mL] | Activity (Pseudomonas aeruginosa [3]) | Activity (Bacillus subtilis [4]) |
| --- | --- | --- | --- | --- | --- | --- | --- | --- |
| c1c[nH]c(-c2nnc(CN3CCc4ccsc4C3)o2)c1 | 120 (≈ 419 µM) | 60 (≈ 210 µM) | 100 (≈ 349 µM) | 125 (≈ 437 µM) | 50 (≈ 175 µM) | 75 (≈ 262 µM) | – | – |
| c1ccc(-c2nnc(CN3CCc4ccsc4C3)o2)nc1 | 60 (≈ 201 µM) | 40 (≈ 134 µM) | 100 (≈ 335 µM) | 150 (≈ 503 µM) | 50 (≈ 168 µM) | 50 (≈ 168 µM) | – | – |
| Clc1cccc(Cl)c1-c1nnc(CN2CCc3ccsc3C2)o1 | 120 (≈ 328 µM) | 20 (≈ 54.6 µM) | 50 (≈ 137 µM) | 100 (≈ 273 µM) | 50 (≈ 137 µM) | 50 (≈ 137 µM) | – | – |
| CC1(C)S[C@@H]2[C@H](NC(=O)[C@H](N)c3ccccc3)C(=O)N2[C@H]1C(=O)O [AMPICILLIN] | – | – | 250 (≈ 715 µM) | 100 (≈ 286 µM) | 100 (≈ 286 µM) | 250 (≈ 715 µM) | – | – |
| Oc1ccc(-c2nnc(CN3CCc4ccsc4C3)o2)cc1O | 100 (≈ 304 µM) | 40 (≈ 121 µM) | – | – | 125 (≈ 379 µM) | 100 (≈ 304 µM) | inactive | inactive |
| c1ccc(-c2nnc(CN3CCc4ccsc4C3)o2)cc1 | 160 (≈ 538 µM) | 80 (≈ 269 µM) | 150 (≈ 504 µM) | 300 (≈ 1010 µM) | 150 (≈ 504 µM) | 125 (≈ 420 µM) | – | – |
| Clc1ccccc1-c1nnc(CN2CCc3ccsc3C2)o1 | 140 (≈ 422 µM) | 80 (≈ 241 µM) | 100 (≈ 301 µM) | 200 (≈ 603 µM) | 125 (≈ 377 µM) | 100 (≈ 301 µM) | – | – |
| Clc1ccc(COC(Cn2ccnc2)c2ccc(Cl)cc2Cl)c(Cl)c1 (stereo not given) [MICONAZOLE] | 12.5 (≈ 30 µM) | 25 (≈ 60.1 µM) | – | – | – | – | – | – |
| Oc1ccc(-c2nnc(CN3CCc4ccsc4C3)o2)cc1 | 140 (≈ 447 µM) | 60 (≈ 191 µM) | – | – | 175 (≈ 558 µM) | 175 (≈ 558 µM) | inactive | inactive |
| COc1ccc(-c2nnc(CN3CCc4ccsc4C3)o2)cc1 | 140 (≈ 428 µM) | 80 (≈ 244 µM) | 125 (≈ 382 µM) | 175 (≈ 534 µM) | 125 (≈ 382 µM) | 100 (≈ 305 µM) | – | – |
| c1csc(-c2nnc(CN3CCc4ccsc4C3)o2)c1 | 80 (≈ 264 µM) | 40 (≈ 132 µM) | 50 (≈ 165 µM) | 150 (≈ 494 µM) | 25 (≈ 82.4 µM) | 75 (≈ 247 µM) | – | – |
| Fc1ccc(-c2nnc(CN3CCc4ccsc4C3)o2)cc1 | 60 (≈ 190 µM) | 20 (≈ 63.4 µM) | 50 (≈ 159 µM) | 100 (≈ 317 µM) | 25 (≈ 79.3 µM) | 25 (≈ 79.3 µM) | – | – |
| O=C(O)c1cn(C2CC2)c2cc(N3CCNCC3)c(F)cc2c1=O [CIPROFLOXACIN] | – | – | – | – | 25 (≈ 75.4 µM) | 50 (≈ 151 µM) | – | – |
| Clc1ccc(-c2nnc(CN3CCc4ccsc4C3)o2)cc1 | 100 (≈ 301 µM) | 60 (≈ 181 µM) | 100 (≈ 301 µM) | 250 (≈ 753 µM) | 100 (≈ 301 µM) | 75 (≈ 226 µM) | – | – |
| Clc1ccc(-c2nnc(CN3CCc4ccsc4C3)o2)c(Cl)c1 | 60 (≈ 164 µM) | 20 (≈ 54.6 µM) | 75 (≈ 205 µM) | 125 (≈ 341 µM) | 50 (≈ 137 µM) | 75 (≈ 205 µM) | – | – |
